From ChEMBL document CHEMBL3758101, “Synthesis and biological evaluation of fluorinated 1,5-diarylpyrrole-3-alkoxyethyl ether derivatives as selective COX-2 inhibitors endowed with anti-inflammatory activity” (Eur J Med Chem, 2016)
Active and inactive are the calls of the source.

What was measured:
Rattus norvegicus [1] = test: Antihyperalgesic effect in Sprague-Dawley rat model of monosodium iodoacetate-induced osteoarthritis assessed as withdrawal threshold at 10 mg/kg, ip administered 14 days post MIA challenge measured after 60 mins by paw pressure test (reference value: 36.1 +/- 3.5 g); format: functional
Procedure, shortened: (§1)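 Male Sprague–Dawley rats (200–250 g). MIA (2 mg/25 µL) was injected into the left tibiotarsal joint on day 0 under 2% isoflurane; controls received 25 µL saline. On day 14 compound or vehicle was given at time 0. Paw pressure threshold (g) was read with an analgesimeter using a blunt conical probe on the dorsal paw at 30, 60, 90 and 120 min. Mean ± s.e.m., 6 rats.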

Rattus norvegicus [2] = test: Antihyperalgesic activity in Sprague-Dawley rat model of carrageenan-induced inflammatory pain assessed as paw pressure threshold at 20 mg/kg, po administered 2 hrs post carrageenan challenge measured after 60 mins by paw pressure test (reference value: 35.4 +/- 3.6 g)
HaCaT [3] = test: Antiproliferative activity against human HaCaT cells at 1 uM after 24 hrs by BrdU incorporation assay; format: functional, cell-based
Procedure, shortened: (§2)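 HaCaT human keratinocytes were grown in high-glucose DMEM with 10% FBS and 2 mM L-glutamine at 37 °C and 5% CO2 to 80% confluency. Cells were treated 24 h with compound at 1, 10 or 50 µM (final DMSO ≤0.1%). Proliferation was read by BrdU incorporation as % of DMSO control; three experiments.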

Rattus norvegicus [4] = test: Antihyperalgesic effect in Sprague-Dawley rat model of monosodium iodoacetate-induced osteoarthritis assessed as withdrawal threshold at 10 mg/kg, ip administered 14 days post MIA challenge measured after 120 mins by paw pressure test (reference value: 39.2 +/- 4 g); format: functional; procedure, shortened: as §1
HaCaT [5] = test: Cytotoxicity against human HaCaT cells at 1 to 50 uM after 24 hrs by LDH release assay; format: cell-based
Procedure, shortened: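 HaCaT cells were grown in high-glucose DMEM with 10% FBS to 80% confluency. They were exposed 24 h to compound at 1–50 µM (final DMSO ≤0.1%). LDH release was expressed as a percentage of Triton X-100 lysis (100%); mean of three experiments.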

[6] = molecular target: T1, Prostaglandin G/H synthase 2 (Mus musculus, UniProt Q05769); test: Inhibition of COX-2 in mouse J774 cells assessed as reduction in LPS-induced PGE2 level incubated for 24 hrs by radio immunoassay; format: cell-based
T1 sequence (Q05769 whole entry): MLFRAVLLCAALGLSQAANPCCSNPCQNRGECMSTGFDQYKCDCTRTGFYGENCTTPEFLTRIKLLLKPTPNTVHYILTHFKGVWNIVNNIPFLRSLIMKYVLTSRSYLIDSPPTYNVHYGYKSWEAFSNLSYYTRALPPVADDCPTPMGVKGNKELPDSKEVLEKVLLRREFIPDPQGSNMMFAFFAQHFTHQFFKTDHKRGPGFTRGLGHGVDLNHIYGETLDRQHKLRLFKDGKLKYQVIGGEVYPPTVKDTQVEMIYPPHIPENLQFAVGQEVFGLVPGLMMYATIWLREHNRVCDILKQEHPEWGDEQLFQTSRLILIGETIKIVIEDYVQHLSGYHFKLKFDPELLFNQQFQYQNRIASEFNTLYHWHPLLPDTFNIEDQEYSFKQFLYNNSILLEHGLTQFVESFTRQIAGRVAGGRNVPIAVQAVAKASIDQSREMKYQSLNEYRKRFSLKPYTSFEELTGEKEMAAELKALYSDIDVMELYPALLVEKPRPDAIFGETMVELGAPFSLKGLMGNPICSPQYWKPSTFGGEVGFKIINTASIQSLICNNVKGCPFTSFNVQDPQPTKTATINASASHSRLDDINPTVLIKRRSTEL
Procedure, shortened: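 Murine J774 macrophages were stimulated for 24 h with E. coli LPS (10 µg/mL) to induce COX-2, with or without compound (0.001–10 µM). Supernatant PGE2 was measured by RIA as % inhibition of production versus control; triplicate wells, mean of three experiments, IC50 from a sigmoidal variable-slope fit.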

Rattus norvegicus [7] = test: Antihyperalgesic effect in Sprague-Dawley rat model of monosodium iodoacetate-induced osteoarthritis assessed as withdrawal threshold at 3 mg/kg, ip administered 14 days post MIA challenge measured after 90 mins by paw pressure test (reference value: 37.8 +/- 3.1 g); format: functional; procedure, shortened: as §1
Mus musculus [8] = species on record: Mus musculus; test: Selectivity ratio of IC50 for mouse COX-1 to IC50 for mouse COX-2
Procedure, shortened: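 In J774 cells, the ratio was taken as COX-1 IC50 over COX-2 IC50. COX-1 activity: 15 min compound pretreatment, then 30 min with 15 µM arachidonic acid. COX-2 activity: 24 h LPS (10 µg/mL) induction with compound. PGE2 was measured by RIA in both; IC50 values came from sigmoidal fits of three experiments.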

HaCaT [9] = test: Antiproliferative activity against human HaCaT cells at 10 uM after 24 hrs by BrdU incorporation assay; format: functional, cell-based; procedure, shortened: as §2
Rattus norvegicus [10] = test: Antihyperalgesic activity in Sprague-Dawley rat model of carrageenan-induced inflammatory pain assessed as paw pressure threshold at 20 mg/kg, po administered 2 hrs post carrageenan challenge measured after 120 mins by paw pressure test (reference value: 34.5 +/- 4.4 g)
Rattus norvegicus [11] = test: Antihyperalgesic effect in Sprague-Dawley rat model of monosodium iodoacetate-induced osteoarthritis assessed as withdrawal threshold at 3 mg/kg, ip administered 14 days post MIA challenge measured after 60 mins by paw pressure test (reference value: 36.1 +/- 3.5 g); format: functional; procedure, shortened: as §1
Mus musculus [12] = test: Antinociceptive activity in CD1 albino mouse model of acetic acid-induced visceral pain assessed as number of writhes at 10 mg/kg, po pretreated for 60 mins before acetic acid challenge measured after 5 mins (reference value: 32.5 +/- 2.4); format: functional
Rattus norvegicus [13] = test: Antihyperalgesic effect in Sprague-Dawley rat model of monosodium iodoacetate-induced osteoarthritis assessed as withdrawal threshold at 20 mg/kg, ip administered 14 days post MIA challenge measured after 60 mins by paw pressure test (reference value: 36.1 +/- 3.5 g); format: functional; procedure, shortened: as §1
Rattus norvegicus [14] = test: Antihyperalgesic effect in Sprague-Dawley rat model of monosodium iodoacetate-induced osteoarthritis assessed as withdrawal threshold at 10 mg/kg, ip administered 14 days post MIA challenge measured after 90 mins by paw pressure test (reference value: 37.8 +/- 3.1 g); format: functional; procedure, shortened: as §1
Rattus norvegicus [15] = test: Antiinflammatory activity in Sprague-Dawley rat model of carrageenan-induced paw edema assessed as volume of paw edema at 10 mg/kg, po administered 2 hrs post carrageenan challenge measured after 60 mins by plethysmometry (reference value: 2.73 +/- 0.07 ml); format: functional

IC50 [6]: 7 nM | Ratio IC50 (Mus musculus [8]): > 14300
Structure (SMILES): Cc1c(CCOCCCF)cc(-c2ccc(S(C)(=O)=O)cc2)n1-c1ccc(F)cc1
Activity (Rattus norvegicus [1]): 51.8 g | Activity (Rattus norvegicus [2]): 56.3 g | Activity (HaCaT [3]): inactive | Activity (Rattus norvegicus [4]): 40.6 g | Activity (HaCaT [5]): Non-toxic | Activity (Rattus norvegicus [7]): 42.4 g | Activity (HaCaT [9]): Active | Activity (Rattus norvegicus [10]): 35.5 g | Activity (Rattus norvegicus [11]): 45.4 g | Activity (Mus musculus [12]): 17.7 | Activity (Rattus norvegicus [13]): 54.5 g | Activity (Rattus norvegicus [14]): 44.3 g | Activity (Rattus norvegicus [15]): 2.15 mL
